Test results published in ChEMBL document CHEMBL1125727 (J Med Chem, 1991).

Key:
Assay type in all cases: functional, cell-based
P388 [1] = experiment: Percentage increase in lifespan of drug-related tumor bearing animals when heated at the optimal dose and tested in murine leukemia P388 cell lines.; conditions: Mus musculus
In short: (§1)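 Mice inoculated intraperitoneally with 10⁶ P388 leukemia cells. Single drug dose on day 1 in 0.1 or 0.2 mL of 30% v/v ethanol/water. Optimal dose given in mg/kg. ILS is the percentage increase in lifespan at the optimal dose, with values above 20% taken as significant.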

P388 [2] = experiment: Optimal dose administered as a single dose by intraperitoneal inoculation of 10 X E6 murine leukemia P388 cell lines.; conditions: Mus musculus; in short: as §1
P388 [3] = experiment: In vitro cytotoxicity against murine leukemia P388 cell line.; conditions: Mus musculus
In short: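 P388 cells kept in exponential growth in RPMI 1640 with 10% fetal calf serum. Log-phase cultures in 96-well plates with drug present throughout 72 h growth. Final density read by a modified MTT method. IC50 is the nominal concentration reducing cell density to 50% of control, with eight controls per plate.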

CHO-AA8 = experiment: Compound was evaluated for in vitro cytotoxicities against Chinese hamster ovary derived AA8 cell lines.; conditions: Cricetulus griseus
In short: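 AA8 cells kept in exponential growth in Alpha MEM with 10% fetal calf serum. Log-phase cultures in 96-well plates, drug exposure 18 h, ended by three washes with fresh medium, then 72 h further growth. Cell density read by methylene blue staining. IC50 is the nominal concentration reducing cell density to 50% of control, with eight controls per plate.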

UV4 = experiment: Hypersensitivity factor obtained from in vitro cytotoxicities against Chinese hamster ovary derived AA8 / UV4 cell lines; conditions: Cricetulus griseus
In short: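 HF = IC50(AA8)/IC50(UV4). Both lines kept in Alpha MEM with 10% fetal calf serum and exposed to drug for 18 h, then washed three times and grown 72 h more. Density read by methylene blue. Each IC50 is the nominal concentration giving 50% of control density, with eight controls per plate.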

Row | Structure (SMILES) | ILS (P388 [1]) | OD (P388 [2]) | IC50 (P388 [3]) | IC50 (CHO-AA8) | HF (UV4)
1 | CCN(CCCl)c1ccc(CCCNC(=O)c2ccc(NCCCc3ccc(N(CC)CCCl)cc3)c3cc4ccccc4nc23)cc1 | 25% | 45 mg/kg | 0.29 µM | 1.5 µM | 5.4
2 | CCN(CCCl)c1ccc(SCCNC(=O)c2ccc(NCCSc3ccc(N(CC)CCCl)cc3)c3cc4ccccc4nc23)cc1 |  |  | 0.55 µM | 9.4 µM | 7.4
3 | CN(C)CCNC(=O)c1ccc(NCCCc2ccc(N(CCCl)CCCl)cc2)c2cc3ccccc3nc12 |  | 13.3 mg/kg | 0.06 µM | 0.21 µM | 19
4 | COc1cc(NS(C)(=O)=O)ccc1Nc1ccc(C(=O)NCCCc2ccc(N(CCCl)CCCl)cc2)c2nc3ccccc3cc12 | 26% | 65 mg/kg | 0.18 µM | > 4000 µM | > 50
5 | O=C(O)CCCc1ccc(N(CCCl)CCCl)cc1 [CHLORAMBUCIL] | 37% | 225 mg/kg |  |  | 58
